Assay results reported in ChEMBL document CHEMBL1122366, “Potential antiatherosclerotic agents. 3. Substituted benzoic and non benzoic acid analogues of cetaben” (1983).

Tests used:
Rattus norvegicus [1] = test: In vivo sterol lowering activity when dosed as 0.01 % of the diet; type: functional
Procedure, shortened: (§1)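 Normal rats were dosed in the diet. Serum sterol and triglyceride levels were measured and expressed as the mean percent of control values. Significance versus control was reported at p < 0.05, 0.01 and 0.001.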

Rattus norvegicus [2] = test: In vivo triglyceride lowering activity dosed at 0.10 % of the diet.; type: functional; procedure, shortened: as §1
Rattus norvegicus [3] = test: In vivo sterol lowering activity at dose of 0.10 % of the diet; type: functional; procedure, shortened: as §1
Rattus norvegicus [4] = test: In vivo triglyceride lowering activity when dosed at 0.03 % of the diet; type: functional; procedure, shortened: as §1
Rattus norvegicus [5] = test: In vivo triglyceride lowering activity when dosed as 0.01 % of the diet; type: functional; procedure, shortened: as §1
Rattus norvegicus [6] = test: In vivo sterol lowering activity when dosed as 0.03 % of the diet; type: functional; procedure, shortened: as §1
[7] = target: T1, Sterol O-acyltransferase 1 (Rattus norvegicus) (UniProt O70536); test: In vitro inhibition of acyl coenzyme A:cholesterol acyltransferase; parameters: concentration or dose not given beside the values; conditions: concentration not given here
T1 sequence (whole entry): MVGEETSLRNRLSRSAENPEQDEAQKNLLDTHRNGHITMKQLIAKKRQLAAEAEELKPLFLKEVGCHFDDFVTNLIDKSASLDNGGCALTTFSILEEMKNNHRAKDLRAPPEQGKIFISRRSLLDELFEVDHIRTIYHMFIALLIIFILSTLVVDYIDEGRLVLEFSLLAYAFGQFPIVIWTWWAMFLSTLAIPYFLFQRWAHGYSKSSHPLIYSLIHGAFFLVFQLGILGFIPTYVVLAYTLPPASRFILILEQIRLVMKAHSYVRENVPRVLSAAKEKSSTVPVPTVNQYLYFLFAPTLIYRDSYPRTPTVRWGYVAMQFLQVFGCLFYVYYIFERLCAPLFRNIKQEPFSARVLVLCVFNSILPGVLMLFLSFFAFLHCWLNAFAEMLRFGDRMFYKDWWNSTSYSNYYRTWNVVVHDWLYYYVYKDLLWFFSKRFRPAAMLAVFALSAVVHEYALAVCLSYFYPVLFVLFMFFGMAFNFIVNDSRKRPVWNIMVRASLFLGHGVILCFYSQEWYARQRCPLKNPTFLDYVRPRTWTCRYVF
Procedure, shortened: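 Enzyme fatty acyl-CoA:cholesterol acyltransferase (ACAT), assayed in vitro at a single drug concentration of 5.2 μg/mL. The value is the mean percent inhibition of enzyme activity.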

| Structure (SMILES) | serum sterol level, % of control (Rattus norvegicus [1]) [%] | serum triglyceride, percent of control (Rattus norvegicus [2]) [%] | serum sterol level, percent of control (Rattus norvegicus [3]) [%] | serum triglyceride level, percent of control (Rattus norvegicus [4]) [%] | serum triglyceride level, percent of control (Rattus norvegicus [5]) [%] | serum sterol level, percent of control (Rattus norvegicus [6]) [%] | inhibition [7] [%] |
| --- | --- | --- | --- | --- | --- | --- | --- |
| CCCCCCCCCCCCCCCCN(CC(=O)O)c1ccc(C(=O)O)cc1 | 105 | 99 | 93 | 100 | 105 | 109 | – |
| CCCCCCCCCCCCCCCCNc1ccc(C#N)cc1 | 86 | 75 | 96 | 71 | 83 | 92 | – |
| CCCCCCCCCCCCCCN(C)c1ccc(C(=O)O)cc1 | 97 | 103 | 97 | 92 | 82 | 94 | – |
| CCCCCCCCCCCCCCCCN(C)c1ccc(C(=O)OCC)cc1 | <70 | 78 | <74 | <73 | <64 | 84 | – |
| CCCCCCCCCCCCCCCCCCN(C)c1ccc(C(=O)O)cc1 | 101 | <75 | 91 | <61 | 86 | 92 | – |
| CCCCCCCCCCCCCCCCNc1ccc(C(=O)CCC(=O)OC)cc1 | – | 86 | <84 | 93 | – | <81 | 7 |
| CCCCCCCCCCCCCCN(C(C)=O)c1ccc(C(=O)O)cc1 | 95 | 96 | 91 | 80 | 98 | <80 | – |
| CCCCCCCCCCCCCCCCN(C(C)=O)c1ccc(C(=O)O)cc1 | 105 | 121 | 103 | 107 | 109 | 105 | – |
| CCCCCCCCCCCCCCCCNc1ccc(C(=O)OCC(O)CO)cc1 (configuration not stated) | <85 | <45 | <71 | <67 | <73 | <82 | – |
| CCCCCCCCCCCCCCCCNc1ccc(C(=O)N2CCCC2)cc1 | 113 | 95 | 101 | – | 75 | 98 | 59 |
| CCCCCCCCCCCCCCCCCN(C)c1ccc(C(=O)O)cc1 | 97 | 109 | 98 | 134 | 98 | 98 | – |
| CCCCCCCCCCCCCCCCNc1ccc(C(=O)O)cc1 [CETABEN] | <72 | <31 | <54 | <45 | <71 | <71 | – |
| CCCCCCCCCCCCCCCCN(CC)c1ccc(C(=O)O)cc1 | <74 | 98 | <86 | <63 | <78 | <60 | – |
| CCCCCCCCCCCCCCCCNc1ccc(C(=O)OCC(O)CO)cc1.Cl (configuration not stated) | <88 | <30 | <69 | <49 | 98 | 92 | – |
| CCCCCCCCCCCCCCCCN(CC)c1ccc(C(=O)[O-])cc1.[Na+] | 114 | – | 116 | – | – | 116 | – |
| CCCCCCCCCCCCCCCCNc1ccc(C(=O)[N-]S(=O)(=O)c2ccc(C)cc2)cc1.[Na+] | <64 | <32 | <48 | <37 | <52 | <52 | – |
| CCCCCCCCCCCCCCCCNc1ccc(CO)cc1 | 98 | 91 | 95 | 117 | 110 | 95 | – |
| CCCCCCCCCCCCCCCCN(C)c1ccc(C(=O)O)cc1 | 85 | 56 | 85 | <66 | <81 | 92 | – |
| CCCCCCCCCCCCCCCCNc1ccc(C(=O)OCC(COC)OC)cc1 (configuration not stated) | – | 70 | 82 | 62 | – | 83 | < 24 |
| CCCCCCCCCCCCCCCCNc1ccc(C(=O)OCC)cc1C | 92 | 95 | 103 | 94 | 81 | <87 | – |
| CCCCCCCCCCCCCCCCCCN(CC)c1ccc(C(=O)O)cc1 | 102 | 103 | 108 | 102 | 85 | 102 | – |
| CCCCCCCCCCCCCCCCN(C(C)=O)c1ccc(COC(C)=O)cc1 | 97 | 80 | 95 | <71 | <70 | 93 | – |
| CCCCCCCCCCCCCCCCNc1ccc(C(N)=O)cc1 | 100 | 114 | <86 | – | – | 102 | – |
| C=CCOC(=O)c1ccc(NCCCCCCCCCCCCCCCC)cc1 | 94 | <70 | <81 | <60 | – | 103 | < 40 |
| CCCCCCCCCCCCCCCCCN(CC)c1ccc(C(=O)O)cc1 | 98 | 106 | 95 | 108 | 126 | 98 | – |
| Br.CCCCCCCCCCCCCCCCNc1ccc(COC(C)=O)cc1 | 93 | 114 | <85 | 135 | 79 | 92 | – |
| CCCCCCCCCCCCCCCCN(CCCCCCCCCCCCCCCC)c1ccc(C(=O)O)c2ccccc12 | 111 | 112 | 101 | 99 | 100 | 109 | – |
| CCCCCCCCCCCCCCCCNc1ccc(C(=O)NS(=O)(=O)c2ccc(C)cc2)cc1 | 89 | <40 | <61 | <35 | <86 | <56 | – |
| CCCCCCCCCCCCCCCCNc1ccc(CC(=O)O)cc1 | 93 | <63 | 87 | 81 | 76 | 87 | – |
